Assay outcomes (PubChem)
Rows were chosen to be rich in hits. Some 3.5% of all compounds tested hit in one or more screens of this group.
MrgX1 PAM = positive allosteric modulators of MrgX1, primary screen, HEK293 cells, Fluo-4 calcium flux; B-score at 10 µM; actives 0.63% (n = 310,000); FDSS; active compounds read high; Mas-related G-protein coupled receptor member X1 (Homo sapiens), Q96LB2;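 active means plate-corrected calcium response at least 3 library SD above typical, normal starting fluorescence, not activating the receptor alone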;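 further: compound read alongside a low EC10 to EC30 dose of BAM8-22 agonist; peak minus trough fluorescence over baseline measured at the second addition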
Target sequence (Q96LB2 whole entry, looked up): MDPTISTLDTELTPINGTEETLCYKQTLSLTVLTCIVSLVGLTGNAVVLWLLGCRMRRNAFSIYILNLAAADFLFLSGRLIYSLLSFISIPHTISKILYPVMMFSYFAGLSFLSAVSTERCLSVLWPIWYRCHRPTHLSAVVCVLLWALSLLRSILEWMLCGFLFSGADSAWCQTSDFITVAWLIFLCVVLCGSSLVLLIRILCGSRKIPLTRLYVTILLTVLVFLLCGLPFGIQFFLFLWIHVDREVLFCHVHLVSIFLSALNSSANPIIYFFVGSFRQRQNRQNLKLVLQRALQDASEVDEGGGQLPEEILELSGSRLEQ
RGS4 pot = RGS4 potentiators or activators, primary screen, cell-based, HEK293 M3R inducible RGS4, calcium flux; actives 0.92% (n = 310,000); B-score at 10 µM; carbachol calcium flux Fluo4; active compounds read low;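 active means B-score of the integrated calcium signal more than 4 SD below the library mean, with starting fluorescence not abnormally high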;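 further: negative B-score means reduced calcium response which marks RGS4 activation or potentiation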
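Reagent: ECmax carbachol challenge; Test system: M3R-expressing HEK293 line, RGS4 induced by doxycycline; Schedule: overnight RGS4 induction, 30 min dye load 37 °C, 20 min compound RT; Detection: calcium dye Fluo4 fluorescence; Read-out: Agonist-evoked peak-minus-minimum fluorescence over baseline, integrated ratio, B score.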
RGS4 block = RGS4 inhibitors, primary screen, cell-based, HEK293 M3R inducible RGS4, calcium flux. Fluo-4 calcium flux; active compounds read high; triggered by carbachol at its EC20. B-score at 10 µM. actives 0.45% (n = 310,000). AID 463165, 2010;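 active means B-score, a plate-corrected calcium signal, over three deviations above library mean, with baseline fluorescence within five deviations of library mean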;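 further: RGS4 expression induced by doxycycline in cells with stable M3 receptor; B-score is computed from the integrated fluorescence ratio over baseline after carbachol; higher B-score means a larger calcium signal and so more RGS4 inhibition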
MrgX1 antagonist = antagonists of human MrgX1 receptor, primary screen, HEK293 cells, Fluo-4 calcium flux. AID 588676, 2011. B-score at 10 µM. Mas-related G-protein coupled receptor member X1 (Homo sapiens), Q96LB2. actives 1.3% (n = 310,000). BAM8-22 antagonism; active compounds read low;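 active means calcium-response B-score plate-corrected more than 3 library SD below zero, starting fluorescence within 5 deviations, no agonist response on first addition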;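 further: peak minus trough fluorescence over baseline after final BAM8-22 challenge near maximal dose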
MrgX1 agonist = agonists of human MrgX1 receptor, primary screen, HEK293 cells, Fluo-4 calcium flux. Mas-related G-protein coupled receptor member X1 (Homo sapiens), Q96LB2. Fluo-4 calcium fluorescence, agonist mode; active compounds read high. B-score at 10 µM. actives 0.44% (n = 310,000);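 active means calcium response B-score plate-corrected fluorescence ratio at least 3 library SD, with starting fluorescence B-score inside 5 SD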
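Material – MrgX1-expressing HEK293 cells · Input – 15,000 cells seeded per well · Dosing – compound as first of three additions · Times – overnight seeding, then 1 h dark dye loading · Measured by – kinetic Fluo-4 NW fluorescence of intracellular calcium · Read-out – B-scored fluorescence response ratio · Benchmarks – positive and negative control wells on each plate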
RGS4 activ val = reduced carbachol calcium response, RGS4-induced M3R cells, confirmation, RGS4 activator project, cell-based, HEK293 M3R/RGS4 inducible, calcium flux, duplicate | carbachol calcium flux Fluo4 | inhibition, % at 10 µM | shares compounds with RGS4 pot | actives 89% (n = 1,100);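 active means inhibition above 3 SD of the buffer control wells, cut at about 41% in these data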;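 further: signal is the integrated peak-minus-minimum Fluo4 fluorescence over baseline ratio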
RGS4 act ctr = counter-screen for RGS4 activators: effect in non-induced cells | shares compounds with RGS4 pot | HEK293 M3R non-induced RGS4, Fluo4 calcium flux; after carbachol challenge at its EC90 | inhibition, % at 10 µM | actives 82% (n = 1,100) | AID 602283;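 active means inhibition exceeding 3 SD of buffer-only control wells, cut at about 26% in these data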;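 further: percent drop in integrated peak-minus-baseline over baseline Fluo4 ratio after carbachol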
Numbers without * were called inactive; i = inactive; nt = not tested or not shown.

SMILES	MrgX1 PAM	RGS4 pot	RGS4 block	MrgX1 antagonist	MrgX1 agonist	RGS4 activ val	RGS4 act ctr
O=C(N/N=C/c1ccc(OC2CSC2)cc1)c1ccccc1	i	i	i	i	i	nt	nt
CCOc1cc(/C=C2/SC(=S)NC2=O)ccc1OC(=O)c1ccco1	i	i	i	i	i	nt	nt
Cn1cc(CN2C[C@]3(C)C[C@H]2CC(C)(C)C3)c(-c2ccc3c(c2)OCCO3)n1	i	-8.9*	i	i	i	88*	47*
COc1ccc(/C=C/C(=O)c2cc(Cl)ccc2O)c(OC)c1	i	i	i	i	i	nt	nt
Cc1cc(C)c2c(CN3CCN(Cc4ccc5c(c4)OCO5)CC3)cc(=O)oc2c1	i	-8.7*	i	i	i	91*	52*
COc1ccc(-c2cn[nH]c2-c2ccc(OCc3ccccc3)cc2O)cc1	i	-9.7*	i	i	i	0	0
CCOC(=O)c1ccc(NC(=O)CSc2nc3cccnc3n2C)cc1	i	i	i	i	i	nt	nt
COC(C#CCCN(C)C)(c1ccccc1)c1ccccc1	i	-8.4*	i	i	i	92*	96*
Cc1cc(Cl)ccc1OCCCC(=O)N1CCN(S(=O)(=O)c2ccccc2)CC1	i	i	i	i	i	nt	nt
CCCCOc1ccc(S(=O)(=O)n2c(C)nc3ccccc32)cc1	i	-8.3*	i	i	i	93*	96*
CCOc1ccccc1OCCC(=O)OCC(=O)c1ccc[nH]1	i	i	i	i	i	nt	nt
Cc1ccccc1C(=O)Nc1cccc(NC(=S)NC(=O)c2cccs2)c1	i	i	i	i	i	nt	nt
CCN(CC1CCCO1)C(=O)c1cc(COc2ccccc2SC)on1 (centres undefined)	i	i	i	i	i	nt	nt
CCC1(C)Cc2c(sc3nc(SC)[nH]c(=S)c23)CO1 (centres undefined)	i	i	i	i	i	nt	nt
COC(=O)c1ccccc1NC(=O)CN1CCc2ccccc2C1	i	i	i	i	i	nt	nt
Cc1sc2nc(COC(=O)CNC(=O)c3ccc(C(C)(C)C)cc3)[nH]c(=O)c2c1C	i	i	i	i	i	nt	nt
CC1(C)CC(=O)C=C(NCCN2CCN(C(=O)Nc3ccccc3)CC2)C1	i	i	i	i	i	nt	nt
OCCN(CCO)c1ccc2ccccc2c1	i	i	i	i	i	nt	nt
CCOC(=O)c1ccc(NC(=S)N2CCSC2c2ccc(Br)cc2)cc1 (centres undefined)	i	-8.1*	i	i	i	92*	91*
COc1ccc(CCC(C)NC2C3CC4CC(C3)CC2C4)cc1 (centres undefined)	nt	-8.8*	i	nt	nt	92*	87*
COc1cccc(-c2nc(N3CCCCC3)c3ccccc3n2)c1O	i	-8.8*	i	i	i	92*	91*
Cc1ccc(S(=O)(=O)n2c(CN3CCCC(C)C3)nc3ccccc32)cc1 (centres undefined)	i	-10*	i	i	i	60*	84*
CN(C)CCNC(=O)c1cc2c(s1)-c1ccc(Cl)cc1SC2	i	-13*	i	i	i	94*	93*
CCOc1ccc2nc(NC(=O)C3(C)CC3(Br)Br)sc2c1 (centres undefined)	i	-8.1*	i	i	i	68*	84*
O=S(=O)(NCc1csc(-c2cccs2)n1)c1cccs1	i	-8*	i	i	i	0	0
